Laboratory results as given in ChEMBL document CHEMBL4765319, “Identification of a new series of flavopiridol-like structures as kinase inhibitors with high cytotoxic potency” (Eur J Med Chem, 2020).

Experiments:
HCT-116 [1] = experiment: Cell cycle arrest in human HCT-116 cells assessed as increase in accumulation at G0/G1 phase after 24 hrs by propidium iodide staining-based flow cytometric analysis; type: functional; settings: dose 100-500 nM
Sus scrofa = species on record: Sus scrofa; experiment: Inhibition of porcine GSK3alpha/beta assessed as residual activity at 1 uM in presence of ATP by ADP-glo luminescent assay relative to control
Outline: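 Porcine brain GSK3α/β, native and affinity-purified. Assayed by ADP-Glo luminescence with 10 μM ATP and 0.010 μg/μl GS-1 peptide substrate. Buffer A: 10 mM MgCl2, 1 mM EGTA, 1 mM DTT, 25 mM Tris-HCl pH 7.5, 50 μg/ml heparin. Compound tested at 10 or 1 μM. Result is % of maximal activity versus DMSO control, mean of n = 2.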

HCT-116 [2] = experiment: Cell cycle arrest in human HCT-116 cells assessed as accumulation at G0/G1 phase at 100 nM after 24 hrs by propidium iodide staining-based flow cytometric analysis (reference value: 20.9 %); type: functional
Leishmania major [3] = experiment: Inhibition of Leishmania major CK1 assessed as residual activity at 1 uM in presence of ATP by ADP-glo luminescent assay relative to control
[4] = Inhibition of human CDK10/cyclin M by ADP-Glo assay
CDK9/cyclin T1 = CDK9/cyclin T1 (Homo sapiens, UniProt P50750); experiment: Inhibition of human CDK9/cyclin T in presence of ATP by ADP-glo luminescent assay; type: protein-complex assay
Outline: (§1)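 Human kinases tested over roughly 0.0003–10 μM by ADP-Glo luminescence with 10 μM ATP, in duplicate. IC50 is taken from dose-response curves.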

K562 [5] = experiment: Cell cycle arrest in human K562 cells assessed as increase in accumulation at G0/G1 phase after 24 hrs by propidium iodide staining-based flow cytometric analysis; type: functional; settings: dose 25-100 nM
HCT-116 [6] = experiment: Antiproliferative activity against human HCT-116 cells assessed as reduction in cell viability incubated for 72 hrs by CellTiter-Blue fluorescence assay; settings: HCT-116, 72 h
NCI-N87 = experiment: Antiproliferative activity against human NCI-N87 cells assessed as reduction in cell viability incubated for 72 hrs by CellTiter-Blue fluorescence assay; settings: NCI-N87, 72 h
HCT-116 [7] = experiment: Cell cycle arrest in human HCT-116 cells assessed as accumulation at G2/M phase at 100 nM after 24 hrs by propidium iodide staining-based flow cytometric analysis (reference value: 31.5 %); type: functional
K562 [8] = experiment: Cell cycle arrest in human K562 cells assessed as accumulation at G2/M phase at 100 nM after 24 hrs by propidium iodide staining-based flow cytometric analysis (reference value: 12.9 %); type: functional
Plasmodium falciparum = experiment: Inhibition of Plasmodium falciparum GSK3 assessed as residual activity at 1 uM in presence of ATP by ADP-glo luminescent assay relative to control
Outline: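 Recombinant P. falciparum GSK3, bacterially expressed, in buffer A (10 mM MgCl2, 1 mM EGTA, 1 mM DTT, 25 mM Tris-HCl pH 7.5, 50 μg/ml heparin). Substrate 0.010 μg/μl GS-1 peptide, 10 μM ATP, ADP-Glo luminescence. Compound at 10 or 1 μM; % residual activity vs DMSO control, mean n = 2.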

K562 [9] = experiment: Cell cycle arrest in human K562 cells assessed as accumulation at G0/G1 phase at 100 nM after 24 hrs by propidium iodide staining-based flow cytometric analysis (reference value: 21.4 %); type: functional
[10] = biological target: T1, Glycogen synthase kinase-3 beta (Homo sapiens, UniProt P49841); experiment: Inhibition of human GSK3beta assessed as residual activity at 10 uM in presence of ATP by ADP-glo luminescent assay relative to control
Outline: (§2)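 Human kinases assayed by ADP-Glo luminescence with 10 μM ATP, compound at 10 or 1 μM. Activity is expressed as % of maximal activity relative to a DMSO control, mean n = 2.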
Target sequence in this assay (P49841 whole entry, looked up): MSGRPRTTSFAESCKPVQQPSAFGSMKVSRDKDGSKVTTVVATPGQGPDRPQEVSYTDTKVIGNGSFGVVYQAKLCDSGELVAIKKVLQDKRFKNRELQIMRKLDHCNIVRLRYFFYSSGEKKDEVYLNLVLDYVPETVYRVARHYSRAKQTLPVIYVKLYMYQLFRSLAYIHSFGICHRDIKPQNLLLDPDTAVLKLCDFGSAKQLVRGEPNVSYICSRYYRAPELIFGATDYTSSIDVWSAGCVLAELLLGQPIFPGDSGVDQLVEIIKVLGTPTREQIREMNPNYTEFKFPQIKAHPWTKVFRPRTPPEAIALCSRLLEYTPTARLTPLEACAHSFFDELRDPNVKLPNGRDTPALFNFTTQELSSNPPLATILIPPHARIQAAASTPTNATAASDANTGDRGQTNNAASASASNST

K562 [11] = experiment: Cell cycle arrest in human K562 cells assessed as accumulation at G0/G1 phase at 25 nM after 24 hrs by propidium iodide staining-based flow cytometric analysis (reference value: 21.4 %); type: functional
PC-3 = experiment: Antiproliferative activity against human PC-3 cells assessed as reduction in cell viability incubated for 72 hrs by CellTiter-Blue fluorescence assay; settings: PC-3, 72 h
HCT-116 [12] = experiment: Cell cycle arrest in human HCT-116 cells assessed as accumulation at G0/G1 phase at 200 nM after 24 hrs by propidium iodide staining-based flow cytometric analysis (reference value: 20.9 %); type: functional
Leishmania major [13] = experiment: Inhibition of Leishmania major CK1 assessed as residual activity at 10 uM in presence of ATP by ADP-glo luminescent assay relative to control
HCT-116 [14] = experiment: Cell cycle arrest in human HCT-116 cells assessed as accumulation at S phase at 500 nM after 24 hrs by propidium iodide staining-based flow cytometric analysis (reference value: 47.6 %); type: functional
CDK2/Cyclin A2 = CDK2/Cyclin A2 (Homo sapiens, UniProt P24941); experiment: Inhibition of human CDK2/cyclin A in presence of ATP by ADP-glo luminescent assay; type: protein-complex assay; outline: as §1
[15] = biological target: T1, Glycogen synthase kinase-3 beta; experiment: Potency index, ratio of flavopiridol IC50 to test compound IC50 for human GSK3beta in presence of ATP by ADP-glo luminescent assay
Target sequence in this assay (P49841 whole entry, looked up): as above

[16] = biological target: T1, Glycogen synthase kinase-3 beta; experiment: Inhibition of human GSK3beta assessed as residual activity at 1 uM in presence of ATP by ADP-glo luminescent assay relative to control; outline: as §2
Target sequence in this assay (P49841 whole entry, looked up): as above

MIA PaCa-2 = experiment: Potency index, ratio of flavopiridol IC50 to test compound IC50 for human MIA PaCa-2 cells assessed as reduction in cell viability incubated for 72 hrs by CellTiter-Blue resazurin fluorescence assay
[17] = biological target: CDK2/Cyclin A2 (Homo sapiens) (UniProt P24941+P20248); experiment: Inhibition of human CDK2/cyclin A assessed as residual activity at 1 uM in presence of ATP by ADP-glo luminescent assay relative to control; type: protein-complex assay; outline: as §2
[18] = biological target: T1, Glycogen synthase kinase-3 beta; experiment: Inhibition of human GSK3beta in presence of ATP by ADP-glo luminescent assay; outline: as §1
Target sequence in this assay (P49841 whole entry): as the sequence (P49841 whole entry, looked up) above

HCT-116 [19] = experiment: Cell cycle arrest in human HCT-116 cells assessed as accumulation at S phase at 100 nM after 24 hrs by propidium iodide staining-based flow cytometric analysis (reference value: 47.6 %); type: functional
HCT-116 [20] = experiment: Cell cycle arrest in human HCT-116 cells assessed as accumulation at S phase at 200 nM after 24 hrs by propidium iodide staining-based flow cytometric analysis (reference value: 47.6 %); type: functional

Chain of CDK9/cyclin T1 (O60563 whole entry): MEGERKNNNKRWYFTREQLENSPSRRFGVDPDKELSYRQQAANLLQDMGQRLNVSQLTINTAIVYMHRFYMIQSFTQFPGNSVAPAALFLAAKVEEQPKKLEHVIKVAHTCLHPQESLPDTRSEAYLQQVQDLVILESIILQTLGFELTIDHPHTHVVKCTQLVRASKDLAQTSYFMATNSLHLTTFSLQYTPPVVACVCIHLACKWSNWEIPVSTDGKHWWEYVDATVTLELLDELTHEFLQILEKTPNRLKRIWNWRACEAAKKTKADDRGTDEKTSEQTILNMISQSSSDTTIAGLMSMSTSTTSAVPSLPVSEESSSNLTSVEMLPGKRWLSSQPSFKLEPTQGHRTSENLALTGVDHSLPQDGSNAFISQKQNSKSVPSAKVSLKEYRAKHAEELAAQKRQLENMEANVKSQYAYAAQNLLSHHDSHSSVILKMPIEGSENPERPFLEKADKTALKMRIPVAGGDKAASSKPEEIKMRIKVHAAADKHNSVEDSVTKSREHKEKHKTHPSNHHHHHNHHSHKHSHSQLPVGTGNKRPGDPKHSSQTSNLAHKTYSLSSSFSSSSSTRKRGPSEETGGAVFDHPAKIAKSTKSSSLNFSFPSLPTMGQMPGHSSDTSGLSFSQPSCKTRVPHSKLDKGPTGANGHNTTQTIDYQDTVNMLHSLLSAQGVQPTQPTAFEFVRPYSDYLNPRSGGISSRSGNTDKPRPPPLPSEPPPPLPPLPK
Chain of CDK9/cyclin T1 (P50750 whole entry): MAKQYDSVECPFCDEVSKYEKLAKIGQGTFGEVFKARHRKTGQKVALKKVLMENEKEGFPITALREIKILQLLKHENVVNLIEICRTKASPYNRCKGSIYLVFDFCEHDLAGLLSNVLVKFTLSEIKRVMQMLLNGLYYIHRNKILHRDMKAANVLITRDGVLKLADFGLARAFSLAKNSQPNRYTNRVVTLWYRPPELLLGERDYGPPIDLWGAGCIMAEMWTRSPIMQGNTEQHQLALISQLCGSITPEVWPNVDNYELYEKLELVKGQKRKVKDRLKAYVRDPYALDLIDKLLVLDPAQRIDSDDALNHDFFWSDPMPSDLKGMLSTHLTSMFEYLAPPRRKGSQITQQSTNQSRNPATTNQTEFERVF

CN1CC=C(c2c(O)cc(O)c3c(=O)cc(-c4ccc(Sc5nc6ccccc6n5C)cc4Cl)oc23)CC1
Activity (HCT-116 [1]): Dose-dependent effect
Activity (Sus scrofa): 31%
Activity (HCT-116 [2]): 20.6%
Activity (Leishmania major [3]): 62%
IC50 [4]: 149 nM
IC50 (CDK9/cyclin T1): 64 nM
Activity (K562 [5]): Dose-dependent effect
IC50 (HCT-116 [6]): 81 nM
IC50 (NCI-N87): 49 nM
Activity (HCT-116 [7]): 30.7%
Activity (K562 [8]): 28.7%
Activity (Plasmodium falciparum): 80%
Activity (K562 [9]): 50.3%
Activity [10]: 2%
Activity (K562 [11]): 20.7%
IC50 (PC-3): 85 nM
Activity (HCT-116 [12]): 26%
Activity (Leishmania major [13]): 38%
Activity (HCT-116 [14]): 25.1%
IC50 (CDK2/Cyclin A2): 1730 nM
Ratio IC50 [15]: 20
Activity [16]: 12%
Ratio IC50 (MIA PaCa-2): <=6
Activity [17]: 87%
IC50 [18]: 59 nM
Activity (HCT-116 [19]): 48.7%
Activity (HCT-116 [20]): 43.1%
